SIRT5 block = blocks human SIRT5 desuccinylation of peptide | Q9NXA8 | Purified SirT5, succinyl-peptide AMC, trypsin-coupled fluorescence | inhibition, % at 15 µM | actives 1.1% (n = 330,000); in the data active = inhibition above about 15%; inconclusive = no clear call, values can overlap the other calls
Target sequence (Q9NXA8 whole entry, looked up): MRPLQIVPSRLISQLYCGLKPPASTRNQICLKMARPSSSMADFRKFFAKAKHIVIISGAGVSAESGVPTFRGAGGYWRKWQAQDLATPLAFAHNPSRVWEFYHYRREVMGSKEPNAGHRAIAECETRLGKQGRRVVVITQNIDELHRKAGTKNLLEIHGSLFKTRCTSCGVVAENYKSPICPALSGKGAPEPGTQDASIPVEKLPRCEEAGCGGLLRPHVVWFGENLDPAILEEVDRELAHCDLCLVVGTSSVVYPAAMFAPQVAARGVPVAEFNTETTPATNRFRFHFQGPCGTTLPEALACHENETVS
AF4-AF9 inh = inhibitors of human MLL-AF4/AF9 interaction. actives 0.47% (n = 350,000). inhibition, % at 10 µM. P42568. AlphaScreen, biotin-AF4 peptide binding to FLAG-AF9;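 active = every replicate reaching a set inhibition limit, whatever the replicate mean, cut at about 25% in these data; inconclusive = mean inhibition reaches that limit but some replicates miss it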;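 also: 0% = plate neutral control median and 100% = total signal loss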
S100A4 MyoIIA = S100A4-myosin IIA interaction inhibition. actives 0.14% (n = 360,000). P26447. S100A4/TAMRA-MyoIIA peptide fluorescence polarization. inhibition, % at 10.7 µM. AID 652163;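 active = mean inhibition of at least 70% across replicates, with every replicate also reaching that level; inconclusive = mean inhibition reaches 70% but some replicates fall short; inactive = mean inhibition below 70%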
Target sequence (P26447 whole entry, looked up): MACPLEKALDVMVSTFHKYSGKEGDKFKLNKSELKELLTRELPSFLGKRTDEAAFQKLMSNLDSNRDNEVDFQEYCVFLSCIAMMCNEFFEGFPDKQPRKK
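Assay system: human S100A4 monomer with TAMRA-labelled myosin IIA peptide / Buffer or medium: Calcium-containing HEPES buffer, pH 7.2 / Reagent: TAMRA-labelled myosin IIA heavy-chain peptide probe, 5 nM / Compound: one dose per compound / Timing: polarization read 5 min after assay mix addition, stable 5–60 min / Benchmarks: neutral control DMSO, positive control TFP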
DENV2 CPE = inhibitors of DENV2 cytopathic effect | CPE inhibition, % at 9.99 µM | AID 651640 | actives 1.7% (n = 350,000) | DENV2-infected cells, cytopathic effect rescue, plate reader; in the data active = CPE inhibition above about 20%, passing the limit was not always enough; inconclusive = no clear call, values can overlap the other calls; tested in BHK-21 cells;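 also: 0% = median of neutral control wells and 100% = median of positive control wells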
CaV13 ICDI inh = Disruptors of the CACNA1D IQ motif to Ca2+-dependent inactivation inhibitor domain association, primary screening, Förster resonance energy transfer in intact living …; HEK cells, CFP/YFP FRET ICDI-IQ, plate reader, 10 min; percent FRET-ratio fall versus neutral wells; inhibition, % at 12.3 µM; actives 0.098% (n = 340,000); AID 743397;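 active = mean replicate inhibition of at least 30% and at least 1% of replicates passing that level; inconclusive = only one of the two criteria is met; inactive = neither criterion is met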;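 also: 0% = median of the neutral control wells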
* = called active by the depositor; ? = inconclusive; / = not tested or not shown; + = active, no number; ! = not confirmed by another sample. Sampled rows, rich in hits. Any-hit rate of the full collection: about 2.7%.

SMILES	SIRT5 block	AF4-AF9 inh	S100A4 MyoIIA	DENV2 CPE	CaV13 ICDI inh
C[C@@H]1CN([C@@H](C)CO)C(=O)c2cccc(NC(=O)C3CCCCC3)c2O[C@@H]1CN(C)S(C)(=O)=O	-2	-2	22	14	/
O=C(Nc1ccc(N2CCCCC2)cc1)c1ccc([N+](=O)[O-])o1	2	9	-3	-6	-9
CS(=O)(=O)N1[C@@H](CO)[C@@H](c2ccccc2)C12CN(C(=O)c1ccccc1F)C2	19*	0	16	-8	/
CS(=O)(=O)N1C[C@@H]2N[C@H](C1)[C@@H]2c1ccc(-c2ccccc2)cc1	/	/	/	100*	/
CC(C)N1CCN(Cc2cc(F)ccc2-n2cccn2)CC1CCO (configuration not stated)	20*	-1	-4	13	-4
Cc1ccc(-n2c(C)cc(/C=N/NC(=O)Cn3c4ccccc4c(=O)c4ccccc43)c2C)cc1	-2	-2	-1	0	+
O=C(NCc1ccccc1F)[C@H]1N[C@H]2c3ccc(-c4ccccc4F)c(=O)n3C[C@H]2[C@@H]1CO	2	-3	21	82*	/
C[C@@H]1CCCCO[C@@H](CN(C)Cc2ccc(C(=O)O)cc2)[C@H](C)CN([C@@H](C)CO)C(=O)c2cc(NC(=O)NC3CCCCC3)ccc2O1	1	2	7	-2	/
CO[C@@H]1CN(C)C(=O)c2ccc(NC(=O)Nc3ccc(F)cc3)cc2OC[C@H](C)NC[C@@H]1C	0	1	3	36*	/
O=C(C[C@H]1CC[C@@H]2[C@H](COC[C@@H](O)CN2C(=O)Nc2ccc(F)cc2)O1)NCCc1ccncc1	-4	-1	9	-12	/
COCCCNc1ncnc2c1sc1nc(-c3ccco3)c3c(c12)CC(C)(C)OC3	19*	-8	-3	1	-4
CN(C)c1ccc2nc3ccc(=O)cc-3sc2c1	2	66*	39	-5	-10
CCNC(=O)[C@H]1[C@H](CO)[C@H]2Cn3c(ccc(-c4ccccc4F)c3=O)[C@H]2N1C	-8	-3	1	-5	/
COc1cccc(-c2ccc3n(c2=O)C[C@@H]2[C@@H](CO)[C@H](C(=O)NC4CCC4)N(S(C)(=O)=O)[C@H]32)c1	-19	-1	-1	-4	/
CC(=O)Nc1cccc(-c2ccnc3c2CC(C(=O)NCc2ccncc2)O3)c1 (configuration not stated)	/	-8	-6	-8	-10
Nc1c(C=C2C=CC(=O)C=C2)c(=O)nc2sc(CC(=O)N3CCCCC3)nn12	40*	-2	-5	4	-2
C[C@H](CO)N1C[C@H](C)[C@@H](CN(C)Cc2cccnc2)Oc2cc(C#CC3CCCCC3)ccc2S1(=O)=O	-7	6	0	13	/
C[C@@H]1CN([C@@H](C)CO)C(=O)c2cccc(NS(=O)(=O)c3cccs3)c2O[C@@H]1CN(C)C(=O)Nc1cccc2ccccc12	0	0	37	43*	/
CCc1nnc(NC(=O)CSc2sc3c(O)cc(=O)[nH]c3c2C#N)s1	29*	-2	-9	-3	-7
Cc1noc(C)c1NC(=O)N(C)C[C@@H]1Oc2ccc(NS(=O)(=O)c3cccs3)cc2C(=O)N([C@@H](C)CO)C[C@H]1C	-3	-9	-3	38*	/
CCN1C/C(=C\c2cccc([N+](=O)[O-])c2)C(=O)/C(=C/c2cccc([N+](=O)[O-])c2)C1	1	-14	1	33*	-5
COc1cccc(NC(=O)N2CC(=O)N3[C@H](CO)[C@@H](c4ccc(C5=CCCC5)cc4)[C@@H]3C2)c1	10	0	-14	-15	/
CCCC#Cc1ccc2c(c1)O[C@H](CN(C)C(=O)C1CCC1)[C@H](C)CN([C@H](C)CO)S2(=O)=O	1	4	4	36*	/
CCCC#Cc1ccc2c(c1)O[C@H](CN(C)C(=O)COC)[C@@H](C)CN([C@H](C)CO)S2(=O)=O	-5	0	-7	23*	/
COc1ccc(NC(=O)Nc2ccc3c(c2)C(=O)N([C@@H](C)CO)C[C@@H](C)[C@H](CN(C)C(=O)Nc2cccc4ccccc24)OCCCC[C@H](C)O3)cc1	20*	-2	12	1	/
SMILES	SIRT5 block	AF4-AF9 inh	S100A4 MyoIIA	DENV2 CPE	CaV13 ICDI inh
Cc1cc(-c2ccccc2)c2ccc(NC(=O)C(C)(C)C)nc2n1	-6	-1	-2	4	45*
COc1ccc(CN(C)C[C@H]2OCCCC[C@H](C)Oc3ccc(NC(=O)CCC(F)(F)F)cc3C(=O)N([C@H](C)CO)C[C@@H]2C)cc1	-1	-3	-13	29*	/
C[C@]12C(=O)N(c3ccccc3)C(=O)N1[C@@H]1c3ccccc3OC[C@@H]1[C@H]2c1ccccc1	/	-1	2	97*	-4
CC1C(=O)N(Cc2cn(CC3CCCCC3)nn2)CCS(=O)(=O)N1Cc1ccc(-c2ccc(Cl)c(Cl)c2)cc1 (configuration not stated)	-2	-1	2	57*	-5
CN(C)S(=O)(=O)c1ccc(N2CCCC2)c(C(=O)Nc2ccccc2N2CCOCC2)c1	/	/	/	/	-6
C[C@@H]1CN([C@@H](C)CO)C(=O)c2cc(NC(=O)Cc3cn(C)c4ccccc34)ccc2O[C@H]1CN(C)C(=O)Nc1ccc2c(c1)OCO2	1	5	9	1	/
C#CCN(C[C@@H]1[C@@H](OC(=O)Nc2cccs2)[C@@H](OC(=O)Nc2cccs2)C[C@H](C(=O)OC)[C@@H]1C(=O)OC)S(=O)(=O)c1ccc(C)cc1	0	-2	-2	19	-10
COc1cccc(-c2ccc3c(c2)[C@H]2[C@H](CCN2C(=O)C2CCCCC2)[C@H](CO)N3)c1	-1	10	-16	8	/
CC1=NCCN1CCNC(=O)Nc1ccc(C(C)(C)C)cc1	-1	3	-7	24*	-4
CCCNC(=O)C[C@H]1CC[C@@H]2[C@H](COC[C@@H](O)CN2C(=O)c2ccccn2)O1	5	1	-3	89*!	-4
Cc1ccc(S(=O)(=O)N(C)C[C@@H]2OCCCC[C@@H](C)Oc3ccc(NS(=O)(=O)c4ccc(Cl)cc4)cc3C(=O)N([C@H](C)CO)C[C@@H]2C)cc1	15	0	-2	?	/
COc1ccc(NC(=O)Cn2nnc(C(=O)Nc3ccc(F)c(Cl)c3)c2N)cc1	15*	1	-2	-8	-5
C[C@@H]1CN([C@H](C)CO)C(=O)c2cc(-c3ccccc3F)cnc2O[C@H]1CN(C)Cc1ccc(F)cc1	5	-1	1	29*	/
COc1ccc(C2=Nn3c(nnc3-c3ccccc3F)SC2)cc1OC1CCCC1	20*	11	-1	3	-6

Compound activity as filed in PubChem.
